Experimental data taken from ChEMBL document CHEMBL2010694, “Indolyl and dihydroindolyl N-glycinamides as potent and in vivo active NPY5 antagonists” (Bioorg Med Chem Lett, 2012).

How the values were obtained:
Plasma = assay: Plasma concentration in Sprague-Dawley rat at 10 mg/kg, po by LC-MS/MS analysis; format: ADME, organism-based; design: dose 10 mg/kg, route oral; conditions: in vivo
Summary of the method: (§1)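 Male Sprague-Dawley rats (300–350 g), femoral artery cannulated; single 10 mg/kg oral dose in an appropriate vehicle, N = 3. Blood taken predose, 1, 2 and 4 h; brains then collected and stored at -80 °C. Equal portions of plasma or homogenized brain from the three rats pooled per time point, protein precipitated, quantified by LC/MS/MS.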

Liver microsomes [1] = assay: Intrinsic clearance in human liver microsomes at 1 uM by LC/MS analysis; format: ADME, Microsome
Summary of the method: (§2)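 Compound incubated with human or rat liver microsomes; reaction quenched with acetonitrile, centrifuged, and remaining drug in supernatant measured by LC/MS to estimate T1/2, from which intrinsic clearance was derived.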

Brain = assay: Drug uptake in Sprague-Dawley rat brain at 10 mg/kg, po by LC-MS/MS analysis; format: ADME, organism-based; design: dose 10 mg/kg, route oral; conditions: in vivo, read-out: Drug uptake; summary of the method: as §1
Liver microsomes [2] = assay: Intrinsic clearance in rat liver microsomes at 1 uM by LC/MS analysis; format: ADME, Microsome; summary of the method: as §2
[3] = molecular target: T1, Neuropeptide Y receptor type 5 (Homo sapiens, UniProt Q15761); assay: Displacement of [125I]peptide YY from human NPY5 receptor
T1 sequence (Q15761 whole entry): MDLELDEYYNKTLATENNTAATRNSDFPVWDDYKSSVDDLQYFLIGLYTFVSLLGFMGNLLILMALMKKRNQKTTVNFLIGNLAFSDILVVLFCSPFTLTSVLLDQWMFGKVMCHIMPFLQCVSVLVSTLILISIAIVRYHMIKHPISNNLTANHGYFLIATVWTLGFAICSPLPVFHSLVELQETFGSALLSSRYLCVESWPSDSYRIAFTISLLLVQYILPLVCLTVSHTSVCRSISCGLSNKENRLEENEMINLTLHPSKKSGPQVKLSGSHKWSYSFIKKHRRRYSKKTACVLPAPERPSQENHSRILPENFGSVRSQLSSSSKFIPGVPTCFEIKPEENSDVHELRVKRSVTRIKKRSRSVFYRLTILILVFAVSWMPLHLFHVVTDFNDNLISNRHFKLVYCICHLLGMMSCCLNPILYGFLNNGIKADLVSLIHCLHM

Structure (SMILES) | concentration (Plasma) | CLH (Liver microsomes [1]) | concentration (Brain) | CLH (Liver microsomes [2]) | Ki [3]
CC(C)S(=O)(=O)NC[C@H]1CC[C@H](NC(=O)CN2C(=O)CCc3cc(Cl)ccc32)CC1 | 877 nM | 0.8 L/min | 17 nM | 40 mL/min | –
CC(C)S(=O)(=O)NC[C@H]1CC[C@H](NC(=O)CN2CC(C)(C)c3cc(Cl)ccc32)CC1 | 417 nM | 14 L/min | 50 nM | 205 mL/min | 1.1 nM
CC(C)S(=O)(=O)NC[C@H]1CC[C@H](NC(=O)Cn2ccc3cc(F)c(F)cc32)CC1 | 2080 nM | 2.5 L/min | 328 nM | 28 mL/min | 0.9 nM
CC(C)S(=O)(=O)NC[C@H]1CC[C@H](NC(=O)Cn2ccc3cc(C#N)ccc32)CC1 | 769 nM | 0.4 L/min | 43 nM | 8.7 mL/min | 5.6 nM
CC(C)S(=O)(=O)NC[C@H]1CC[C@H](NC(=O)Cn2ccc3ccccc32)CC1 | 460 nM | 1 L/min | 81 nM | 27 mL/min | 1.5 nM
CC(C)S(=O)(=O)NC[C@H]1CC[C@H](NC(=O)Cn2ccc3cccc(Cl)c32)CC1 | – | – | – | – | 0.9 nM
CC(C)S(=O)(=O)NC[C@H]1CC[C@H](NC(=O)Cn2c(=O)oc3ccccc32)CC1 | 1640 nM | 0.5 L/min | 19 nM | 1.9 mL/min | 10 nM
CC(C)S(=O)(=O)NC[C@H]1CC[C@H](NC(=O)CCN2CCc3ccccc32)CC1 | 24 nM | 5.8 L/min | 7 nM | 7.1 mL/min | 1.8 nM
CC(C)S(=O)(=O)NC[C@H]1CC[C@H](NC(=O)CN2CCCc3cc(Cl)ccc32)CC1 | 498 nM | 2.8 L/min | 88 nM | 36 mL/min | –
Cc1cc2ccccc2n1CC(=O)N[C@H]1CC[C@H](CNS(=O)(=O)C(C)C)CC1 | 242 nM | 1.1 L/min | 49 nM | 49 mL/min | 8.9 nM
CC(C)S(=O)(=O)NC[C@H]1CC[C@H](NC(=O)Cn2ccc3ccc(F)cc32)CC1 | – | – | – | – | 1.2 nM
CC(C)S(=O)(=O)NC[C@H]1CC[C@H](NC(=O)Cc2cn(C)c3ccccc23)CC1 | 296 nM | 1.2 L/min | 17 nM | 22 mL/min | 2 nM
Cc1ccc2c(c1)CCN2CC(=O)N[C@H]1CC[C@H](CNS(=O)(=O)C(C)C)CC1 | 6140 nM | 3.1 L/min | 477 nM | 54 mL/min | 3.5 nM
CC(C)S(=O)(=O)NC[C@H]1CC[C@H](NC(=O)Cn2ccc3cc(F)ccc32)CC1 | 1300 nM | 0.6 L/min | 100 nM | 11 mL/min | 2.2 nM
CC(C)S(=O)(=O)NC[C@H]1CC[C@H](NC(=O)Cn2c(=O)sc3cc(Cl)ccc32)CC1 | 870 nM | 1 L/min | 11 nM | 12 mL/min | 0.9 nM
CC(C)S(=O)(=O)NC[C@H]1CC[C@H](NC(=O)Cc2c[nH]c3ccccc23)CC1 | 2560 nM | 0.5 L/min | 54 nM | 3.4 mL/min | 12 nM
CC(C)S(=O)(=O)NC[C@H]1CC[C@H](NC(=O)CN2CCOc3cc(Cl)ccc32)CC1 | 428 nM | 2.9 L/min | – | 35 mL/min | –
CC(C)S(=O)(=O)NC[C@H]1CC[C@H](NC(=O)CN2CCc3cc(F)ccc32)CC1 | 2680 nM | 1.4 L/min | 117 nM | 21 mL/min | 4 nM
CC(C)S(=O)(=O)NC[C@H]1CC[C@H](NC(=O)Cn2ccc3c(Cl)cccc32)CC1 | – | – | – | – | 1.7 nM
CC(C)S(=O)(=O)NC[C@H]1CC[C@H](NC(=O)CN2C(=O)COc3cc(Cl)ccc32)CC1 | 480 nM | 0.5 L/min | – | 15 mL/min | –
CC(C)S(=O)(=O)NC[C@H]1CC[C@H](NC(=O)Cn2ccc3ccc(Cl)cc32)CC1 | 157 nM | 2.6 L/min | 134 nM | 37 mL/min | 1 nM
CC(C)S(=O)(=O)NC[C@H]1CC[C@H](NC(=O)CN2CCc3c2ccc(F)c3F)CC1 | 1520 nM | 4.5 L/min | 105 nM | 39 mL/min | 1.5 nM
